The record followed here is ChEMBL document CHEMBL1212806, “Chemoselective small molecules that covalently modify one lysine in a non-enzyme protein in plasma” (Nat Chem Biol, 2010).

Series [1] has as its target T1, Transthyretin (Homo sapiens, UniProt P02766). The series is described as follows: Binding affinity to wild-type TTR assessed as nonchemoselective conjugation of TTR after 18 hrs by C18-RP-HPLC.
The nature of series [2]: Binding affinity to TTR K15A mutant assessed as nonchemoselective conjugation of TTR after 18 hrs by C18-RP-HPLC.
The target of series [3] is T1, Transthyretin. The series is described as follows: Inhibition of wild type TTR amyloidogenesis assessed as fibril formation at […] after 72 hrs at pH 4.4 by spectrophotometry relative to untreated control. More on the design: scale not given: the % may be the effect or the level left.
Series [4] relates to Transthyretin (Homo sapiens), P02766 [V50M]. The series is described as follows: Inhibition of TTR V30M mutant amyloidogenesis assessed as fibril formation at […] after 72 hrs at pH 4.4 by spectrophotometry relative to untreated control. More on the design: scale not given: the % may be the effect or the level left.
Series [5] concerns the target T1, Transthyretin. The series is described as follows: Inhibition of wild type TTR amyloidogenesis assessed as fibril formation at 7.2 uM after 72 hrs at pH 4.4 by spectrophotometry relative to untreated control. More on the design: scale not given: the % may be the effect or the level left.
Series [6] concerns Transthyretin (Homo sapiens), P02766 [V50M]. The series is described as follows: Inhibition of TTR V30M mutant amyloidogenesis assessed as fibril formation at 7.2 uM after 72 hrs at pH 4.4 by spectrophotometry relative to untreated control. The arrangement: scale not given: the % may be the effect or the level left.
The target in series [7] is T1, Transthyretin. The series is described as follows: Inhibition of wild type TTR amyloidogenesis assessed as inhibition of fibril formation after 72 hrs at pH 4.4 by spectrophotometry relative to untreated control.
Series [8] deals with T1, Transthyretin. The series is described as follows: Binding affinity to wild type TTR in human plasma assessed as covalent modification of TTR subunit after 18 hrs by RP-HPLC analysis. The format is cell-free.
Series [9] concerns the target T1, Transthyretin. The series is described as follows: Binding affinity to wild type TTR tetramer in human plasma assessed as covalent chemoselective amide bond formation with Lys15 residue of TTR subunit at 7.2 uM after 18 hrs by RP-HPLC analysis. In kind it is cell-free.
The next series is filed under the species Homo sapiens. The series is described as follows: Binding affinity to TTR K15A mutant tetramer in human plasma assessed as covalent chemoselective amide bond formation with residue-15 of TTR subunit at 7.2 uM after 18 hrs by RP-HPLC analysis. In kind it is cell-free.
Series [10] has as its target T1, Transthyretin. The series is described as follows: Stabilization of wild-type TTR tetramer assessed as time needed for 95% TTR-compound conjugate formation by C18-RP-HPLC.
Series [11] addresses T1, Transthyretin. The series is described as follows: Stabilization of wild-type TTR tetramer assessed as rate of TTR-compound conjugate formation by C18-RP-HPLC.
Series [12] can be described thus: Toxicity in human IMR32 cells assessed as reduction of cell viability after 24 hrs by resazurin reduction assay. The format is cell-based. The following applies: imr-32, 24 h. Summed up: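 IMR-32 cells (6,000/well, overnight) were exposed 24 h at 37 °C to compound preincubated 18 h at 37 °C in HBSS without TTR, diluted 1:1 in supplemented Opti-MEM. Viability was read by resazurin fluorescence (Ex/Em 530/590, 1 h), as % of vehicle-treated cells after blank subtraction.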
For orientation: Resazurin is reduced to fluorescent resorufin, in cell work by metabolically active cells.

Series [13] concerns the target T1, Transthyretin. The series is described as follows: Binding affinity to TTR in human plasma at 10.8 uM after 24 hrs RP-HPLC analysis. The format is cell-free.
The target in series [14] is T1, Transthyretin. The series is described as follows: Binding affinity to wild type TTR assessed as induction of benzoylation at Lys15 residue of TTR subunit by LC-MS method.
The target in series [15] is T1, Transthyretin. The series is described as follows: Inhibition of wild type TTR induced cytotoxicity in human IMR32 cells assessed as cell viability after 24 hrs by resazurin reduction assay. The following applies: IMR-32. The format is cell-based. Summed up: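 IMR-32 neuroblastoma cells were seeded at 6,000/well in Opti-MEM with 5% FBS and grown overnight. Cold-purified WT-TTR in HBSS was preincubated 18 h at 37 °C with compound, then diluted 1:1 in supplemented Opti-MEM onto cells. After 24 h at 37 °C, resazurin was added and fluorescence read (Ex/Em 530/590) after 1 h. Results are % of vehicle, blank-subtracted, mean ± SE of 2 experiments, at least triplicate.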

Series [16] deals with T1, Transthyretin. The series is described as follows: Inhibition of wild type TTR amyloidogenesis assessed as fibril formation at 1.8 to 2.7 uM after 120 hrs at pH 4.4 by spectrophotometry relative to untreated control.
Series [17] deals with T1, Transthyretin. The series is described as follows: Noncovalent binding affinity to wild type TTR T4 site assessed as fibril formation at 7.2 uM after 72 hrs at pH 4.4 by RP-HPLC analysis.
For series [18], the target named is T1, Transthyretin. The series is described as follows: Noncovalent binding affinity to TTR K15A mutant T4 site assessed as fibril formation at 7.2 uM after 72 hrs at pH 4.4 by RP-HPLC analysis.

Structures are written as SMILES. Calls of active or inactive are those of the source. The calls are words filed in the database; no cut-off is given here.

As to `Cc1cc(/C=C/c2ccc(C(=O)Oc3ccccc3[N+](=O)[O-])cc2)cc(C)c1O`, the outcome (on Transthyretin [1]; in [2]) was Active.
As for `Cc1cc(/C=C/c2cccc(C(=O)Sc3ccccc3)c2)cc(C)c1O`, the Activity is 16% at Transthyretin [3]; 34% in series [4]; 2% on Transthyretin [5]; 3% in series [6]; 48% at Transthyretin [8]; “Non-toxic” in series [12]. The inhibition result on Transthyretin [7] and on Transthyretin [15] was “Dose-dependent effect” throughout. For the same molecule, the outcome at Transthyretin [9], on Transthyretin [13] and at Transthyretin [14] was Active. Further, in the series filed under Homo sapiens, the outcome was inactive. Also, the TIME on Transthyretin [10] was found to be 1.35 h. Besides, the T1/2 at Transthyretin [11] was 15 min.
As for `Cc1cc(/C=C/c2cccc(C(=O)O)c2)cc(C)c1O`, the IC50 – broadly, the midpoint of a concentration-inhibition curve – on Transthyretin [7] amounted to 3.07 µM. Also, the inhibition result at Transthyretin [7] and on Transthyretin [15] was “Dose-dependent effect” in each case. In addition, the Activity entry in series [12] is “Non-toxic”. On Transthyretin [16], the inhibition entry is “Active”. Besides, the outcome on Transthyretin [17] and on Transthyretin [18] was Active.
Regarding `Cc1cc(/C=C/c2ccc(C(=O)Oc3ccc(F)cc3)cc2)cc(C)c1O`, on Transthyretin [1], the result was Active.
Regarding `Cc1cc(/C=C/c2ccc(C(=O)Sc3ccccc3)cc2)cc(C)c1O`, the result at Transthyretin [1] was Active.
On to `Cc1cc(/C=C/c2cccc(C(=O)Oc3ccc(F)cc3)c2)cc(C)c1O`, for which the result in the series listed under Homo sapiens was inactive. The TIME at Transthyretin [10] was determined as 21.9 h. In addition, the Activity entry in [12] is “Non-toxic”.
As to `Cc1cc(/C=C/c2cccc(C(=O)Oc3ccccc3[N+](=O)[O-])c2)cc(C)c1O`, the Activity at Transthyretin [3] is 21%; in series [4] it was 33%; on Transthyretin [5], 4%; in series [6] it was 3%; at Transthyretin [8], 49%. In addition, the 50% inhibitory concentration (IC50) on Transthyretin [7] is 2.26 µM. Besides, the inhibition entry on Transthyretin [7] was “Dose-dependent effect”. The outcome on Transthyretin [9], on Transthyretin [13] and at Transthyretin [14] was Active. Also, the outcome in the series listed under Homo sapiens was inactive. For the same molecule, the TIME on Transthyretin [10] is 0.983 h. In addition, the T1/2 at Transthyretin [11] amounted to 5 min.
Consider `O=C(Sc1ccccc1)c1cccc(/C=C/c2cc(Br)c(O)c(Br)c2)c1`, for which the Activity at Transthyretin [3] was determined as 12%; in series [4] it was 17%; at Transthyretin [5] it was 2%; in series [6], 3%; at Transthyretin [8], 36%. Moreover, the inhibition result at Transthyretin [7] was “Dose-dependent effect”. For the same molecule, the outcome on Transthyretin [9], at Transthyretin [13] and at Transthyretin [14] was Active. Further, the result in the series filed under Homo sapiens was inactive. Moreover, at Transthyretin [10], the TIME came out at 21.2 h.
Take `Cc1cc(/C=C/c2ccccc2)cc(C)c1O`: the inhibition result at Transthyretin [7] and at Transthyretin [15] was “Dose-dependent effect” in each case. For the same molecule, the Activity entry in series [12] is listed as “Non-toxic”. Besides, on Transthyretin [16], the inhibition result is “Active”. For the same molecule, the result at Transthyretin [17] and at Transthyretin [18] was Active.
